21 molecules from ChEMBL document CHEMBL3763115, “Silibinin derivatives as anti-prostate cancer agents: Synthesis and cell-based evaluations” (Eur J Med Chem, 2016) can be followed below.

Assay [1] deals with LNCaP. The assay can be described thus: Antiproliferative activity against human LNCAP cells assessed as reduction in cell viability after 3 days by WST-1 cell proliferation assay. Format: functional, cell-based. To be noted: 72 h. An outline of the steps: (§1)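 Cells from ATCC; PC-3 and LNCaP grown in RPMI-1640, DU145 in EMEM, each with 10% FBS and 1% penicillin/streptomycin, 37 °C, 5% CO2. 3,200 cells per well, treated at 5 concentrations for 3 days with 0.25% DMSO as vehicle control. WST-1 reagent added, 3 h at 37 °C, absorbance read at 430 nm. IC50 from linear fit of at least five doses, mean of at least triplicates.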
(Tetrazolium assays rely on reduction of a dye to a coloured formazan, in cell work by metabolically active cells.)

The nature of assay [2]: Antiproliferative activity against human DU145 cells assessed as reduction in cell viability after 3 days by WST-1 cell proliferation assay. Format: functional, cell-based. To be noted: DU-145, 72 h. The essentials:
as §1

A short description of assay [3]: Antiproliferative activity against human PC3 cells assessed as reduction in cell viability after 3 days by WST-1 cell proliferation assay. Format: functional, cell-based. The conditions noted are these: PC-3, 72 h. The essentials:
as §1

The subject of assay [4] is LNCaP. The assay can be described thus: Potency index, ratio of silibinin IC50 to compound IC50 for antiproliferative activity against human LNCAP cells. Format: functional. The essentials: (§2)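 Ratio of silibinin IC50 to derivative IC50. Both come from the 3-day WST-1 assay run in parallel (5 doses, absorbance at 430 nm, IC50 from linear fit, at least triplicates).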

Assay [5] in a line: Potency index, ratio of silibinin IC50 to compound IC50 for antiproliferative activity against human DU145 cells. Format: functional, DU-145. An outline of the steps:
as §2

The nature of assay [6]: Potency index, ratio of silibinin IC50 to compound IC50 for antiproliferative activity against human PC3 cells. Format: functional, PC-3. The essentials:
as §2

A word on the IC50: it is the point on the concentration scale where inhibition reaches its midpoint.

`COc1cc(C2Oc3cc(-c4oc5cc(OCc6ccccc6)cc(O)c5c(=O)c4OCc4ccccc4)ccc3OC2CO)ccc1O` (stereo not drawn): the IC50 (in the assay on LNCaP [1]; in assay [2]; in assay [3]) was above 100 µM throughout. Also, the “Ratio IC50” value (in the assay on LNCaP [4]; in assay [5]; in assay [6]) was below 1 throughout.
As for `CCCOc1cc(O)c2c(c1)O[C@H](c1ccc3c(c1)OC(c1ccc(O)c(OC)c1)C(CO)O3)[C@@H](O)C2=O` (stereo partly drawn), the values for the concentration for half-maximal inhibition (IC50) (in the assay with LNCaP [1]; in assay [2]; in assay [3]) were 4.66 µM, 30.3 µM and 18.5 µM, respectively. Further, the figures for the “Ratio IC50” value (with LNCaP [4]; in assay [5]; in assay [6]) were 9, 3 and 4, respectively.
With `CCCCOc1cc(O)c2c(c1)O[C@H](c1ccc3c(c1)OC(c1ccc(O)c(OC)c1)C(CO)O3)[C@@H](O)C2=O` (stereo partly drawn), the figures for the IC50 (in the assay on LNCaP [1]; in assay [2]; in assay [3]) were 2.51 µM, 12 µM and 5.38 µM, respectively. In addition, the “Ratio IC50” value with LNCaP [4] stood at 17; in assay [5] it was 8; in assay [6], 14.
For `CCCOc1cc(O)c2c(=O)c(OCCC)c(-c3ccc4c(c3)OC(c3ccc(O)c(OC)c3)C(CO)O4)oc2c1` (stereo not drawn), the half-inhibitory concentration (IC50) in the assay on LNCaP [1] came to 11 µM; in assay [2], 20.6 µM; in assay [3], 17.4 µM. For the same molecule, the results for the “Ratio IC50” value (in the assay with LNCaP [4]; in assay [5]; in assay [6]) were 4, 5 and 5, respectively.
Turning to `CCCCCCCOc1cc(O)c2c(=O)c(OCCCCCCC)c(-c3ccc4c(c3)OC(c3ccc(O)c(OC)c3)C(CO)O4)oc2c1` (stereo not drawn), the half-inhibitory concentration (IC50) (in the assay on LNCaP [1]; in assay [2]; in assay [3]) was above 100 µM in each case. For the same molecule, the “Ratio IC50” value (in the assay on LNCaP [4]; in assay [5]; in assay [6]) was below 1 in each case.
As to `CCCCCCOc1cc(O)c2c(=O)c(OCCCCCC)c(-c3ccc4c(c3)OC(c3ccc(O)c(OC)c3)C(CO)O4)oc2c1` (stereo not drawn), the 50% inhibitory concentration (IC50) (in the assay on LNCaP [1]; in assay [2]; in assay [3]) was above 100 µM throughout. Besides, the “Ratio IC50” value (in the assay with LNCaP [4]; in assay [5]; in assay [6]) was below 1 each time.
Take `COc1cc(C2Oc3cc(-c4oc5cc(OCc6ccccc6)cc(O)c5c(=O)c4O)ccc3OC2CO)ccc1O` (stereo not drawn): the half-inhibitory concentration (IC50) with LNCaP [1] was determined as 3.71 µM; in assay [2], 8.97 µM; in assay [3] it was 7.98 µM. The “Ratio IC50” value in the assay on LNCaP [4] was determined as 12; in assay [5] it was 10; in assay [6], 9.
Take `CCCCCCOc1cc(O)c2c(c1)O[C@H](c1ccc3c(c1)OC(c1ccc(O)c(OC)c1)C(CO)O3)[C@@H](O)C2=O` (stereo partly drawn): the values for the half-maximal inhibitory concentration (IC50) (with LNCaP [1]; in assay [2]; in assay [3]) were 1.65 µM, 11.3 µM and 5.97 µM, respectively. Besides, the “Ratio IC50” value is given as 26 with LNCaP [4], 8 in assay [5] and 12 in assay [6].
For the molecule `CCCCCCCOc1cc(O)c2c(=O)c(O)c(-c3ccc4c(c3)OC(c3ccc(O)c(OC)c3)C(CO)O4)oc2c1` (stereo not drawn), the values for the IC50 (in the assay with LNCaP [1]; in assay [2]; in assay [3]) were 4.81 µM, 7.49 µM and 7.09 µM, respectively. For the same molecule, the “Ratio IC50” value is reported as 9 in the assay on LNCaP [4], 12 in assay [5] and 10 in assay [6].
For the molecule `CCOc1cc(O)c2c(c1)O[C@H](c1ccc3c(c1)OC(c1ccc(O)c(OC)c1)C(CO)O3)[C@@H](O)C2=O` (stereo partly drawn), the values for the concentration for half-maximal inhibition (IC50) (in the assay with LNCaP [1]; in assay [2]; in assay [3]) were 0.35 µM, 27.7 µM and 16.1 µM, respectively. Also, the “Ratio IC50” value in the assay with LNCaP [4] is recorded as 123; in assay [5] it was 3; in assay [6] it was 5.
For the molecule `CCCCCOc1cc(O)c2c(=O)c(OCCCCC)c(-c3ccc4c(c3)OC(c3ccc(O)c(OC)c3)C(CO)O4)oc2c1` (stereo not drawn), the figures for the half-inhibitory concentration (IC50) (with LNCaP [1]; in assay [2]; in assay [3]) were 28.7 µM, 28.7 µM and 52.1 µM, respectively. The “Ratio IC50” value with LNCaP [4] was determined as 1; in assay [5], 3; in assay [6], 1.
Take `COc1cc(O)c2c(c1)O[C@H](c1ccc3c(c1)OC(c1ccc(O)c(OC)c1)C(CO)O3)[C@@H](O)C2=O` (stereo partly drawn): the results for the concentration for half-maximal inhibition (IC50) (in the assay on LNCaP [1]; in assay [2]; in assay [3]) were 0.44 µM, 25.1 µM and 12.4 µM, respectively. Further, the “Ratio IC50” value worked out at 98 with LNCaP [4], 4 in assay [5] and 6 in assay [6].
Turning to `CCCCCOc1cc(O)c2c(=O)c(O)c(-c3ccc4c(c3)OC(c3ccc(O)c(OC)c3)C(CO)O4)oc2c1` (stereo not drawn), the IC50 in the assay with LNCaP [1] turned out to be 4.62 µM; in assay [2], 6.92 µM; in assay [3] it was 6.05 µM. The results for the “Ratio IC50” value (with LNCaP [4]; in assay [5]; in assay [6]) were 9, 14 and 12, respectively.
In the case of `COc1cc(C2Oc3cc([C@H]4Oc5cc(OCc6ccccc6)cc(O)c5C(=O)[C@@H]4O)ccc3OC2CO)ccc1O` (stereo partly drawn), the half-maximal inhibitory concentration (IC50) in the assay on LNCaP [1] was found to be 2.04 µM; in assay [2], 8.77 µM; in assay [3], 5.29 µM. Further, the “Ratio IC50” value in the assay on LNCaP [4] is given as 21; in assay [5] it was 11; in assay [6] it was 14.
On to `CCCCCOc1cc(O)c2c(c1)O[C@H](c1ccc3c(c1)OC(c1ccc(O)c(OC)c1)C(CO)O3)[C@@H](O)C2=O` (stereo partly drawn), for which the half-maximal inhibitory concentration (IC50) in the assay with LNCaP [1] turned out to be 1.78 µM; in assay [2], 8.93 µM; in assay [3], 6.17 µM. Also, the “Ratio IC50” value in the assay on LNCaP [4] was 24; in assay [5], 10; in assay [6] it was 12.
For `COc1cc(C2Oc3cc([C@H]4Oc5cc(O)cc(O)c5C(=O)[C@@H]4O)ccc3OC2CO)ccc1O` (stereo partly drawn) [SILIBININ], the half-inhibitory concentration (IC50) in the assay on LNCaP [1] amounted to 43 µM; in assay [2], 93.3 µM; in assay [3] it was 72.7 µM.
With `CCCCOc1cc(O)c2c(=O)c(OCCCC)c(-c3ccc4c(c3)OC(c3ccc(O)c(OC)c3)C(CO)O4)oc2c1` (stereo not drawn), the half-maximal inhibitory concentration (IC50) was 46.6 µM in the assay on LNCaP [1], 36.5 µM in assay [2] and 45.8 µM in assay [3]. Also, the “Ratio IC50” value with LNCaP [4] is 1; in assay [5] it was 3; in assay [6] it was 2.
For `COc1cc(O)c2c(=O)c(O)c(-c3ccc4c(c3)OC(c3ccc(O)c(OC)c3)C(CO)O4)oc2c1` (stereo not drawn), the IC50 in the assay with LNCaP [1] came to 2.76 µM; in assay [2], 7.92 µM; in assay [3] it was 2.39 µM. Also, the “Ratio IC50” value in the assay with LNCaP [4] stood at 16; in assay [5], 12; in assay [6] it was 30.
`CCCCCCOc1cc(O)c2c(=O)c(O)c(-c3ccc4c(c3)OC(c3ccc(O)c(OC)c3)C(CO)O4)oc2c1` (stereo not drawn): the half-maximal inhibitory concentration (IC50) in the assay on LNCaP [1] is 4.01 µM; in assay [2], 8.84 µM; in assay [3], 6.94 µM. Also, the “Ratio IC50” value was 11 in the assay with LNCaP [4], 11 in assay [5] and 10 in assay [6].
Consider `CCOc1cc(O)c2c(=O)c(OCC)c(-c3ccc4c(c3)OC(c3ccc(O)c(OC)c3)C(CO)O4)oc2c1` (stereo not drawn), for which the half-inhibitory concentration (IC50) turned out to be 5.57 µM in the assay on LNCaP [1], 10.4 µM in assay [2] and 8.5 µM in assay [3]. The “Ratio IC50” value in the assay with LNCaP [4] was determined as 8; in assay [5] it was 9; in assay [6], 9.
With `CCCCCCCOc1cc(O)c2c(c1)O[C@H](c1ccc3c(c1)OC(c1ccc(O)c(OC)c1)C(CO)O3)[C@@H](O)C2=O` (stereo partly drawn), the 50% inhibitory concentration (IC50) in the assay on LNCaP [1] stood at 4.57 µM; in assay [2] it was 17.4 µM; in assay [3], 10.9 µM. Also, the “Ratio IC50” value worked out at 9 in the assay on LNCaP [4], 5 in assay [5] and 7 in assay [6].
